From ChEMBL document CHEMBL4304781, “Development of Highly Selective Pyrimidine-Based Aldosterone Synthase (CYP11B2) Inhibitors” (ACS Med Chem Lett, 2019)
≈ marks a conversion by molar mass, not a printed value.

Columns and labels:
[1] = Tmax in cynomolgus monkey at 1 mg/kg, po measured after 24 or 72 hrs; type: ADME, organism-based, Macaca fascicularis; conditions: in vivo
In short: (§1)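 Male cynomolgus monkeys dosed orally at 1 mg/kg in 0.5% CMC, 0.1% Tween-80, 1% DMSO. Plasma drug concentrations followed out to 24 or 72 h. Cmax, Tmax, AUC0-24 and t1/2 derived from plasma levels.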

[2] = biological target: T1, Cytochrome P450 11B1, mitochondrial (Homo sapiens, UniProt P15538); assay: Inhibition of human recombinant CYP11B1 using deoxycortisol as substrate incubated for 60 mins by cell-based HPLC analysis; type: ADME
T1 sequence (P15538 whole entry): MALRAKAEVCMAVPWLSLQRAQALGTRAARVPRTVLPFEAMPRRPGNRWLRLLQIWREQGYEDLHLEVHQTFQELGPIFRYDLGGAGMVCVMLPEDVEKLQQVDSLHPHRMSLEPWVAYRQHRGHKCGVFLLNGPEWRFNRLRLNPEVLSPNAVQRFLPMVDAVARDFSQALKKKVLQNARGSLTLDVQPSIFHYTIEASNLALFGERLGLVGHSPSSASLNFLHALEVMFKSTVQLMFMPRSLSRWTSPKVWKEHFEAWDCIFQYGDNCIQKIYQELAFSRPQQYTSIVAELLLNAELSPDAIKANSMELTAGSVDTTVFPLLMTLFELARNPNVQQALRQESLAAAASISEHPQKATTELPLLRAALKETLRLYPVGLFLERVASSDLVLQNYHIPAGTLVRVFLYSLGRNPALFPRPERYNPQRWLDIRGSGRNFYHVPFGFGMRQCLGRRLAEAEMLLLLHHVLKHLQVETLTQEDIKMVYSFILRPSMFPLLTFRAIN
In short: (§2)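 Recombinant human CYP11B2 or CYP11B1. Substrate and product steroids both monitored by HPLC-MS. Selectivity taken as CYP11B1 IC50 / CYP11B2 IC50.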

[3] = AUC (0 to 24 hrs) in cynomolgus monkey at 1 mg/kg, po measured after 24 or 72 hrs; type: ADME, organism-based, Macaca fascicularis; parameters: time < 24 hr, dose 1 mg/kg, route oral; conditions: in vivo; in short: as §1
[4] = biological target: T2, Cytochrome P450 11B2, mitochondrial (Homo sapiens, UniProt P19099); assay: Inhibition of human recombinant CYP11B2 using deoxycorticosterone as substrate incubated for 90 mins by cell-based HPLC analysis; in short: as §2
T2 sequence (P19099 whole entry): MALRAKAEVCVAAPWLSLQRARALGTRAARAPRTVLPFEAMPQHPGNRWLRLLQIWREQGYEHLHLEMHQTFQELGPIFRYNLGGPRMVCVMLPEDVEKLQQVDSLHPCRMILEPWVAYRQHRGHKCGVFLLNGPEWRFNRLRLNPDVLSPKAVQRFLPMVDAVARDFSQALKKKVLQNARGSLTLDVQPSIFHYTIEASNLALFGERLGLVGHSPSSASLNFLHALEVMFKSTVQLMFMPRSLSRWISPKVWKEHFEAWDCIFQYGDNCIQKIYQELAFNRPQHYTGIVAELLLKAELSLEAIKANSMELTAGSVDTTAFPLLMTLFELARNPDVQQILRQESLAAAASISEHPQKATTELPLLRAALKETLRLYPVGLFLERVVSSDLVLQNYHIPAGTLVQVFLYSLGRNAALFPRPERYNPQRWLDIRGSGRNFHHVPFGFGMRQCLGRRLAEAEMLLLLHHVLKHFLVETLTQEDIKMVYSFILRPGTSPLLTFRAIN

[5] = Thermodynamic solubility in phosphate free buffer pH 7.4 incubated for 24 hrs by HPLC/LCMS-MS based shake flask method; type: physicochemical; conditions: read-out: Therm_solubility
[6] = Cmax in cynomolgus monkey at 1 mg/kg, po measured after 24 or 72 hrs; type: ADME, organism-based, Macaca fascicularis; parameters: dose 1 mg/kg, route oral; conditions: in vivo; in short: as §1
[7] = Stability in cynomolgus monkey liver microsomes assessed as parent compound remaining at 1 uM measured after 65 mins by LC/MS-MS analysis; type: ADME, Macaca fascicularis, Microsome; conditions: read-out: Stability
In short: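 Parent compound percentage remaining after 65 min incubation with cynomolgus monkey liver microsomes.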

Homo sapiens = species: Homo sapiens; assay: Selectivity index, ratio of IC50 for human recombinant CYP11B1 to IC50 for human recombinant CYP11B2; in short: as §2
[8] = Half life in cynomolgus monkey at 1 mg/kg, po measured after 24 or 72 hrs; type: ADME, organism-based, Macaca fascicularis; conditions: in vivo; in short: as §1

Structure (SMILES) | Tmax [1] [h] | IC50 [2] [nM] | AUC(0-t) at 24 h [3] [µM·h] | IC50 [4] [nM] | solubility thermodynamic at 24 h [5] [µM] | Cmax [6] [nM] | remaining at 65 min, 1 µM [7] [%] | Ratio IC50 (Homo sapiens) | half-life [8] [h]
N#Cc1ccc2nc(-c3cncnc3C(F)(F)F)n(C3CC3)c2n1 | 0.5 | 4810 | 10.1 | 24 | 153 (≈ 50.5 µg/mL) | 1680 | 87 | 200 | 5.3
Fc1ccc2nc(-c3cncnc3)n(C3CC3)c2c1 |  |  |  |  |  |  |  | 136 | 
Fc1ccc2nc(-c3cnco3)n(C3CC3)c2c1 |  | > 10000 |  | > 10000 |  |  |  |  | 
N#Cc1ccc2nc(-c3cncnc3C(F)(F)F)n(C3CC3)c2c1 |  | 4170 |  | 16 |  |  | 62 | 261 | 
Fc1cc2nc(-c3cncnc3C(F)F)n(C3CC3)c2cc1F | 1 | 4320 | 8.8 | 18 |  | 620 | 106 | 240 | 15.3
Fc1cc2nc(-c3cncnc3)n(C3CC3)c2cc1F |  | 2270 |  | 22 |  |  | 98 | 103 | 
CC(F)(F)c1ncncc1-c1nc2cc(F)c(F)cc2n1C1CC1 |  | 5720 |  | 50 |  |  |  | 114 | 
Fc1ccc2nc(-c3cccnn3)n(C3CC3)c2c1 |  | > 10000 |  | 412 |  |  |  | > 24 | 

More lines, now with the values ahead:

Tmax [1] [h] | IC50 [2] [nM] | AUC(0-t) at 24 h [3] [µM·h] | IC50 [4] [nM] | solubility thermodynamic at 24 h [5] [µM] | Cmax [6] [nM] | remaining at 65 min, 1 µM [7] [%] | Ratio IC50 (Homo sapiens) | half-life [8] [h] | Structure (SMILES)
 | 390 |  | < 2 |  |  |  | > 195 |  | CNc1ncncc1-c1nc2cc(F)c(F)cc2n1C1CC1
 | 1910 |  | 5 |  |  | 80 | 381 |  | CC(C)c1ncncc1-c1nc2cc(F)c(F)cc2n1C1CC1
 | 378 |  | 3 |  |  | 55 | 126 |  | Fc1cc2nc(-c3cncnc3NCCC(F)(F)F)n(C3CC3)c2cc1F
 | 1670 |  | 782 |  |  |  | 2 |  | Fc1ccc2nc(-c3cn[nH]c3)n(C3CC3)c2c1
